Laboratory results: ChEMBL document CHEMBL4184138 (Bioorg Med Chem Lett, 2017)
pKi: −log10 of the molar value. Calls of active or inactive are those of the source. The calls are words filed in the database; no cut-off is given here.

Assays:
Mu-type opioid receptor = Mu-type opioid receptor (Rattus norvegicus, UniProt P33535); assay: Displacement of [3H]-DAMGO from mu opioid receptor in Wistar rat brain membranes preincubated for 1 hr measured after 1hr by scintillation counting method; format: cell membranes, Membrane
Chain of Mu-type opioid receptor (P33535 whole entry): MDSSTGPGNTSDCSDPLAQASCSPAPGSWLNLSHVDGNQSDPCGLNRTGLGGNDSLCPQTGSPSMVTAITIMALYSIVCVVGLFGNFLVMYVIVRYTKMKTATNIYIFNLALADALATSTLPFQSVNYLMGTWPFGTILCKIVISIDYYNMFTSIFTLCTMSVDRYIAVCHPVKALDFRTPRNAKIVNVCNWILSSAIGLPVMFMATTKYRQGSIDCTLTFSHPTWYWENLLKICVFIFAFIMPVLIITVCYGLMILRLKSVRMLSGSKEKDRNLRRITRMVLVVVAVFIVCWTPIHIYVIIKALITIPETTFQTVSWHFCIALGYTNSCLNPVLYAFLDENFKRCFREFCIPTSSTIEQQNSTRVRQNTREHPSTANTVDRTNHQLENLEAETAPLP
How it was run: (§1)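 Opioid receptor binding done on rat brain membranes. Affinity values are given as mean ± SEM of 8-12 measurements.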

[1] = target: Delta-type opioid receptor (Rattus norvegicus, UniProt P33533); assay: Displacement of [3H]-DPDPE from delta opioid receptor in Wistar rat brain membranes preincubated for 3 hrs measured after 1 hr by scintillation counting method; format: cell membranes, Membrane; how it was run: as §1
Chain of Delta-type opioid receptor (P33533 whole entry): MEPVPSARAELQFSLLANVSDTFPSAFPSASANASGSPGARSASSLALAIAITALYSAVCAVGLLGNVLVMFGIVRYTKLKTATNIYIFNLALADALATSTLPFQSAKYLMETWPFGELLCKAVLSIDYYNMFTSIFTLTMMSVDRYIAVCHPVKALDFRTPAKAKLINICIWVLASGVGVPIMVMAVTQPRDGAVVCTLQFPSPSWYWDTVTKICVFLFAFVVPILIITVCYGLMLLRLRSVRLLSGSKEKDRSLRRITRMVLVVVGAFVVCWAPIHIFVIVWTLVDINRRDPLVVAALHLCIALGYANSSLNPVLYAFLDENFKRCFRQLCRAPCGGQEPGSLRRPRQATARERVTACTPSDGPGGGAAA

Rattus norvegicus = species: Rattus norvegicus; assay: Selectivity ratio of Ki from delta opioid receptor in Wistar rat brain membranes to Ki from mu opioid receptor in Wistar rat brain membranes; format: cell membranes
[2] = Half life in Kunming mouse 15% brain homogenate at 500 uM by RP-HPLC analysis; format: ADME, tissue-based
How it was run: (§2)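 Peptide stability was measured by incubation in 15% mouse brain homogenate or in mouse plasma, and the half-life was determined for each matrix.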

[3] = Half life in Kunming mouse plasma at 500 uM by RP-HPLC analysis; format: ADME, cell-free; how it was run: as §2
Mus musculus [4] = assay: Antinociceptive activity in Kunming mouse assessed as increase in latency to withdrawal by measuring AUC at 20 nmol/kg, i.c.v measured up to 45 mins post dose by tail-flick test; format: functional, organism-based; design: dose 20 nmol/kg, time < 0.75 hr
How it was run: (§3)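 Mouse tail-flick test. A single fixed dose was given, either 20 nmol/kg i.c.v. or 10 mg/kg s.c. Antinociception was followed as a time course, and the area under the effect-time curve (A.U.C) was calculated.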

Mus musculus [5] = assay: Antinociceptive activity in Kunming mouse assessed as increase in latency to withdrawal by measuring AUC at 10 mg/kg, sc measured up to 45 mins post dose by tail-flick test; format: functional, organism-based; design: dose 10 mg/kg, time < 0.75 hr; how it was run: as §3
Mus musculus [6] = assay: Antinociceptive activity in Kunming mouse assessed as increase in latency to withdrawal at 10 mg/kg, sc measured up to 5 to 45 mins post dose in presence of opioid antagonist naloxone by tail-flick test; format: functional, organism-based

SMILES	pKi (Mu-type opioid receptor)	pKi [1]	Ratio Ki (Rattus norvegicus)	half-life at 500 µM [2] [h]	half-life at 500 µM [3] [h]	AUC (Mus musculus [4])	AUC (Mus musculus [5])	Activity (Mus musculus [6])
C[C@@H](NC(=O)[C@@H](N)Cc1ccc(O)cc1)C(=O)NCC(=O)N[C@@H](Cc1c[nH]c2ccccc12)C(=O)N[C@@H](Cc1ccccc1)C(N)=O	7.88	5.39	305	3.66	2.51	336	304	–
C[C@@H](NC(=O)[C@H](Cc1ccc(O)cc1)NC(=N)N)C(=O)NCC(=O)N[C@@H](Cc1c[nH]c2ccccc12)C(=O)N[C@@H](Cc1ccccc1)C(N)=O	8.74	5.41	2140	7.4	4.08	1160	631	–
C[C@@H](NC(=O)[C@@H](N)Cc1ccc(O)cc1)C(=O)NCC(=O)N[C@@H](Cc1c[nH]c2ccccc12)C(=O)N[C@@H](Cc1ccc(Cl)cc1)C(N)=O	8.11	5.39	528	4.2	2.84	246	570	–
C[C@@H](NC(=O)[C@H](Cc1ccc(O)cc1)NC(=N)N)C(=O)NCC(=O)N[C@@H](Cc1c[nH]c2ccccc12)C(=O)N[C@@H](Cc1ccc(Cl)cc1)C(N)=O	8.49	5.69	635	7.25	4.73	650	1400	inactive
NC(=O)[C@H](Cc1ccccc1)NC(=O)[C@H](Cc1c[nH]c2ccccc12)NC(=O)[C@@H]1CCCN1C(=O)[C@@H](N)Cc1ccc(O)cc1	–	–	–	–	–	271	693	–
